In general, CC50 refers to the concentration at which the toxic effect on the cells reaches its halfway point. For orientation: half-life means how long it takes for the measured level to halve.

The nature of series [1]: Cytotoxicity against human HuH7 cells assessed as viable cells after 6 days by XTT assay. Format: functional. The following applies: Huh-7, 144 h. A digest of the protocol: (§1)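 Cells seeded at 2 × 10⁴ cells/well in 96-well plates; test substances added next day in duplicate. CC50 is the concentration giving 50% viability relative to untreated control cells. Positive control included.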
In general terms: Tetrazolium dyes change colour on reduction, which living cells bring about.

The next series deals with MT4. The experiment in a line: Cytotoxicity against human MT4 cells assessed as viable cells after 6 days by XTT assay. Format: functional. The following applies: MT4, 144 h. In short, it runs like this: as §1
Series [2] is described as follows: Chemical reactivity of the compound in aqueous HCl assessed as reaction rate. The format is physicochemical. The following applies: buffer. In short, it runs like this: (§2)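 Compound dissolved in 2 M HCl at room temperature; reaction followed spectrophotometrically at 318 nm and by LC-HRESIMS. First-order rate constant k (min⁻¹) and t1/2 (min) derived from the decay.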

Series [3] can be described thus: Half life of the compound in aqueous HCl. The format is physicochemical. In short, it runs like this:
as §2

Series [4] is described as follows: Half life of the compound in phosphate buffer at pH 5.4 in presence of cysteine. The format is ADME. The following applies: phosphate buffer with cysteine.
A short description of series [5]: Drug level in phosphate buffer treated with (3S,7R)-Illudin M at pH 5.4 in presence of cysteine. Format: physicochemical. A digest of the protocol:
(§3)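 Compound was incubated with L-cysteine in 50 mM buffer at pH 5.4 at room temperature. The reaction was followed for 3 h by UV absorbance at 318 nm and by LC-HRESIMS (C18, 10−90% aqueous MeCN gradient). Reaction half-life was taken from the time course.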

The nature of series [6]: Drug level in phosphate buffer treated with (3S,7S)-Illudin M at pH 5.4 in presence of cysteine. Format: physicochemical. In short, it runs like this: as §3

Consider `COc1nc(N)nc2c1ncn2[C@@H]1O[C@H](COP(=O)(N[C@H](C)C(=O)OCC(C)(C)C)Oc2ccc3ccccc3c2)[C@@H](O)[C@@]1(C)O` (stereo partly drawn), for which the CC50 (in series [1]; in the series on MT4) was 3 µM throughout.
For the molecule `CC1=C2C(=CC(C)(C)[C@@H]2O)C(=O)[C@@](C)(O)C12CC2`, the half-maximal cytotoxic concentration (CC50) in series [1] worked out at 0.38 µM; with MT4, 0.014 µM. In series [2], the K worked out at 12 ×10⁻³ /min. For the same molecule, the half-life came out at 38 min in series [3] and 5.6 min in series [4].
On to `CC1=C2C(=C[C@@](C)(CO)[C@@H]2O)C(=O)[C@@](C)(O)C12CC2`, for which the figures for the 50% cytotoxic concentration (CC50) (in series [1]; with MT4) were 0.098 µM and 0.023 µM, respectively.
For the molecule `Cc1c(O)c2c(c(C)c1CCO)[C@H](O)C(C)(C)[C@H]2SC[C@H](N)C(=O)O`, in series [5], the Drug metabolism result was “metabolite_detected”.
For `CC1=CC2=C[C@@](C)(CO)C[C@@H]2[C@@](C)(O)C12CC2`, the CC50 (in series [1]; in the series on MT4) was more than 400 µM in each case.
As to `CC1=C2C(=CC(C)(C)[C@H]2O)C(=O)[C@@](C)(O)C12CC2`, the cytotoxic concentration (CC50) was 1.3 µM in series [1] and 0.12 µM in the series with MT4. The K in series [2] is given as 4.1 ×10⁻³ /min. The half-life in series [3] stood at 170 min; in series [4], 27 min.
For the molecule `Cc1c(O)c2c(c(C)c1CCO)[C@H](O)C(C)(C)[C@@H]2SC[C@H](N)C(=O)O`, in series [5], the Drug metabolism entry is “metabolite_detected”.
Consider `Cc1c(O)c2c(c(C)c1CCO)[C@@H](O)C(C)(C)[C@H]2SC[C@H](N)C(=O)O`, for which the Drug metabolism result in series [6] is listed as “metabolite_detected”.
Take `CC1(C)C=C2C=C(CO)C3(CC3)[C@](C)(O)[C@H]2C1`: the CC50 in series [1] came out at 240 µM; with MT4, 110 µM.
In the case of `CC1=C2C(=CC(C)(C)[C@@H]2O)C(=O)[C@](C)(O)C12CC2` [ILLUDIN M], the K in series [2] is 4.7 ×10⁻³ /min. Further, in series [3], the half-life stood at 147 min.

The values above are taken from ChEMBL document CHEMBL3739411, “Cytotoxic Illudane Sesquiterpenes from the Fungus Granulobasidium vellereum (Ellis and Cragin) Jülich” (J Nat Prod, 2015).
